Calls of active or inactive are those of the source.
How the values were obtained:
Pseudomonas aeruginosa = test: Antibacterial activity against Pseudomonas aeruginosa ATCC 14502 after 18 hrs; format: functional, organism-based
Method in brief: (§1)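 Bacterial cells suspended in Mueller-Hinton broth at a final density of […]. Incubated aerobically with compounds in DMSO at 37 °C for 18 h, alongside DMSO-only blank cultures and an ofloxacin positive control. MIC taken as the lowest concentration giving complete inhibition of visible growth.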

Bacillus subtilis = test: Antibacterial activity against Bacillus subtilis ATCC 6633 after 18 hrs; format: functional, organism-based; method in brief: as §1
Saccharomyces = test: Antifungal activity against Saccharomyces sake ATCC 26421 after 48 hrs; format: functional, organism-based
Method in brief: (§2)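 Fungi grown in Sabouraud dextrose broth with compounds for 48 h at 37 °C. Blank cultures received a limited amount of DMSO. Amphotericin B, dissolved in DMSO, served as the positive control.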

Nannizzia gypsea = test: Antifungal activity against Microsporum gypseum ATCC 14683 after 48 hrs; format: functional, organism-based; method in brief: as §2
Trichophyton rubrum = test: Antifungal activity against Trichophyton rubrum ATCC 10218 after 48 hrs; format: functional, organism-based; method in brief: as §2
Candida albicans = test: Antifungal activity against Candida albicans ATCC 1600 after 48 hrs; format: functional, organism-based; method in brief: as §2
Staphylococcus aureus = test: Antibacterial activity against Staphylococcus aureus ATCC 25923 after 18 hrs; format: functional, organism-based; method in brief: as §1
[1] = system: Staphylococcus epidermidis; test: Antibacterial activity against Staphylococcus epidermidis ATCC 12228 after 18 hrs; format: functional, organism-based; method in brief: as §1
Kocuria rhizophila = test: Antibacterial activity against Micrococcus luteus ATCC 9341 after 18 hrs; format: functional; conditions: DC2201; method in brief: as §1
Escherichia coli = test: Antibacterial activity against Escherichia coli ATCC 25922 after 18 hrs; format: functional, organism-based; method in brief: as §1
Shigella flexneri = test: Antibacterial activity against Shigella flexneri ATCC 12022 after 18 hrs; format: functional, organism-based; method in brief: as §1

Measured: Activity

COC(=O)C[C@H]1C(C)(C)[C@H](OC(C)=O)[C@]2(OC(C)=O)C=C3[C@H]([C@H](OC(C)=O)C[C@]4(C)[C@H]3CC(=O)O[C@H]4c3ccoc3)[C@@]1(C)C2=O
inactive: all assays above

C=C1[C@@H]2CC[C@@]3(C)[C@H](c4ccoc4)OC(=O)C[C@]13O[C@H]1CC(=O)C(C)(C)[C@H](CC(=O)OC)[C@]12C
inactive: all assays above

COC(=O)C[C@H]1C(C)(C)[C@H](O)[C@@H]2C=C3[C@H]([C@H](OC(C)=O)C[C@]4(C)[C@H]3CC(=O)O[C@H]4c3ccoc3)[C@@]1(C)C2=O
inactive: all assays above

COC(=O)C[C@H]1C(C)(C)C(=O)[C@@H]2CC3C4=CC(=O)O[C@@H](c5ccoc5)[C@]4(C)CC[C@@H]3[C@@]1(C)C2=O (some centres not stated)
inactive: all assays above

COC(=O)C[C@H]1C(C)(C)[C@H](OC(=O)c2ccccc2)[C@]2(O)CC3=C4CC(=O)O[C@@H](c5ccoc5)[C@]4(C)CC[C@@H]3[C@@]1(C)C2=O
inactive: all assays above

C/C=C(\C)C(=O)O[C@H]1C(C)(C)[C@H](CC(=O)OC)[C@]2(C)C(=O)[C@@]1(O)CC1=C3[C@@H](O)C(=O)O[C@@H](c4ccoc4)[C@]3(C)CC[C@@H]12
inactive: all assays above

CC(=O)O[C@@H]1C[C@H](O)[C@]2(C)[C@H]3CC[C@@]4(C)[C@H](c5ccoc5)OC(=O)[C@H]5O[C@]54[C@]3(C)[C@H](OC(C)=O)C[C@H]2C1(C)C
inactive: all assays above

COC(=O)C[C@H]1C(C)(C)[C@H](OC(=O)C(C)C)[C@@H]2C=C3[C@H]([C@H](OC(C)=O)C[C@]4(C)[C@H]3CC(=O)O[C@H]4c3ccoc3)[C@@]1(C)C2=O
inactive: all assays above

C/C=C(\C)C(=O)O[C@H]1C(C)(C)[C@H](CC(=O)OC)[C@]2(C)C(=O)[C@@]1(O)C=C1C3=CC(=O)O[C@@H](c4ccoc4)[C@]3(C)CC[C@@H]12
inactive: all assays above

CC(=O)O[C@H]1C[C@@H](OC(C)=O)C(C)(C)[C@@H]2C[C@@H](O)[C@]3(C)[C@H](CC[C@@]4(C)[C@H](c5ccoc5)OC(=O)[C@H]5O[C@@]534)[C@@]12C
inactive: all assays above

CC(=O)O[C@H]1C[C@@H](O)C(C)(C)[C@@H]2C[C@@H](O)[C@]3(C)[C@H](CC[C@@]4(C)[C@H](c5ccoc5)OC(=O)[C@H]5O[C@@]534)[C@@]12C
inactive: all assays above

CC1(C)C(=O)C=C[C@]2(C)[C@H]3CC[C@@]4(C)[C@H](c5ccoc5)OC(=O)[C@H]5O[C@]54[C@]3(C)C(=O)C[C@@H]12
inactive: all assays above

Reference: ChEMBL document CHEMBL1153729, “Structurally diverse limonoids from the fruits of Swietenia mahagoni” (2009)
